# According to ChEMBL document CHEMBL4261516, “Design, synthesis and pharmacological evaluation of new 2-oxo-quinoline derivatives containing α-aminophosphonates as potential antitumor agents” (Medchemcomm, 2017):
# What was measured:
# [1] = system: SK-OV-3; assay: Cytotoxicity against human SKOV3 cells after 48 hrs by MTT assay; type: functional, cell-based; details: SK-OV-3, 48 h
# Summary of the method: (§1)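 HepG2, SK-OV-3, NCI-H460 and HL 7702 lines grown as monolayers in DMEM with 10% FBS plus penicillin/streptomycin at 37 °C, 5% CO2. Exponentially growing cells were seeded and exposed to the indicated concentrations for 48 h. MTT was then added for 4 h at 37 °C, formazan was dissolved in DMSO, and OD was read at 490 nm. Each concentration was run in triplicate wells, with three independent runs per line.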
# [2] = system: NCI-H460; assay: Cytotoxicity against human NCI-H460 cells after 48 hrs by MTT assay; type: functional, cell-based; details: NCI-H460, 48 h; summary of the method: as §1
# [3] = system: HepG2; assay: Cytotoxicity against human HepG2 cells after 48 hrs by MTT assay; type: functional, cell-based; details: HepG2, 48 h; summary of the method: as §1
# [4] = system: L02; assay: Cytotoxicity against human HL-7702 cells after 48 hrs by MTT assay; type: cell-based; details: L02, 48 h; summary of the method: as §1
SMILES,IC50 [1],IC50 [2],IC50 [3],IC50 [4]
CCOP(=O)(Cc1ccc(/N=C/c2cc3ccccc3[nH]c2=O)cc1)OCC,36 µM,57.9 µM,17.9 µM,> 100 µM
CCOP(=O)(OCC)C(Nc1ccc(C)cc1)c1cc2cc3c(cc2[nH]c1=O)OCO3 (configuration not stated),48.9 µM,> 100 µM,43.1 µM,> 100 µM
CCCCNC(c1cc2cc(C)ccc2[nH]c1=O)P(=O)(OCC)OCC (configuration not stated),130 µM,> 100 µM,39.2 µM,> 100 µM
CCOP(=O)(OCC)C(Nc1ccc(C(F)(F)F)cc1)c1cc2cc(OC)ccc2[nH]c1=O (configuration not stated),102 µM,> 100 µM,40.1 µM,> 100 µM
CCCCNC(c1cc2cc(OC)ccc2[nH]c1=O)P(=O)(OCC)OCC (configuration not stated),58.2 µM,> 100 µM,43.2 µM,> 100 µM
CCOP(=O)(OCC)C(Nc1ccc([N+](=O)[O-])cc1)c1cc2cc3c(cc2[nH]c1=O)OCO3 (configuration not stated),28.2 µM,> 100 µM,44 µM,> 100 µM
CCOP(=O)(OCC)C(Nc1ccc(C)cc1)c1cc2cc(C)ccc2[nH]c1=O (configuration not stated),37.2 µM,> 100 µM,37.6 µM,> 100 µM
CCOP(=O)(OCC)C(Nc1cccc(C)c1)c1cc2cc(OC)ccc2[nH]c1=O (configuration not stated),73 µM,> 100 µM,45.5 µM,> 100 µM
CCOP(=O)(OCC)C(Nc1ccc(F)cc1)c1cc2cc3c(cc2[nH]c1=O)OCO3 (configuration not stated),26.2 µM,59.6 µM,38 µM,> 100 µM
CCOP(=O)(OCC)C(Nc1ccccc1)c1cc2cc3c(cc2[nH]c1=O)OCO3 (configuration not stated),65 µM,> 100 µM,45.2 µM,> 100 µM
CCOP(=O)(OCC)C(Nc1ccc(C(F)(F)F)cc1)c1cc2cc3c(cc2[nH]c1=O)OCO3 (configuration not stated),22.4 µM,> 100 µM,79 µM,> 100 µM
CCOP(=O)(OCC)C(Nc1ccc([N+](=O)[O-])cc1)c1cc2cc(C)ccc2[nH]c1=O (configuration not stated),> 200 µM,> 100 µM,35.6 µM,> 100 µM
CCOP(=O)(OCC)C(Nc1ccc(C)cc1)c1cc2ccccc2[nH]c1=O (configuration not stated),66.8 µM,> 100 µM,67.3 µM,> 100 µM
CCOP(=O)(OCC)C(Nc1cccc(C)c1)c1cc2cc3c(cc2[nH]c1=O)OCO3 (configuration not stated),> 100 µM,> 100 µM,> 100 µM,> 100 µM
CCCCNC(c1cc2ccccc2[nH]c1=O)P(=O)(OCC)OCC (configuration not stated),38.3 µM,> 100 µM,61.4 µM,> 100 µM
O=c1[nH]cc(F)c(=O)[nH]1 [FLUOROURACIL],26.3 µM,,,58.7 µM
CCOP(=O)(OCC)C(Nc1cccc(C)c1)c1cc2cc(C)ccc2[nH]c1=O (configuration not stated),342 µM,> 100 µM,46 µM,> 100 µM
COc1ccc2[nH]c(=O)c(C=O)cc2c1,> 200 µM,> 200 µM,> 200 µM,> 100 µM

SMILES,IC50 [1],IC50 [2],IC50 [3],IC50 [4]
CCOP(=O)(OCC)C(Nc1ccccc1)c1cc2cc(C)ccc2[nH]c1=O (configuration not stated),69.4 µM,> 100 µM,39.6 µM,> 100 µM
O=Cc1cc2ccccc2[nH]c1=O,> 200 µM,> 200 µM,> 200 µM,> 100 µM
CCOP(=O)(OCC)C(Nc1ccccc1)c1cc2cc(OC)ccc2[nH]c1=O (configuration not stated),54.7 µM,> 100 µM,60.8 µM,> 100 µM
CCOP(=O)(OCC)C(Nc1ccc(F)cc1)c1cc2cc(C)ccc2[nH]c1=O (configuration not stated),30.3 µM,> 100 µM,46.2 µM,> 100 µM
CCOP(=O)(OCC)C(Nc1cccc(C)c1)c1cc2ccccc2[nH]c1=O (configuration not stated),56 µM,> 100 µM,65.5 µM,> 100 µM
CCOP(=O)(OCC)C(Nc1ccc(F)cc1)c1cc2ccccc2[nH]c1=O (configuration not stated),41 µM,> 100 µM,37.2 µM,> 100 µM
CCOP(=O)(OCC)C(Nc1ccc(C(F)(F)F)cc1)c1cc2cc(C)ccc2[nH]c1=O (configuration not stated),191 µM,> 100 µM,68.1 µM,> 100 µM
CCOP(=O)(OCC)C(Nc1ccc(F)cc1)c1cc2cc(OC)ccc2[nH]c1=O (configuration not stated),270 µM,> 100 µM,58.9 µM,> 100 µM
CCOP(=O)(OCC)C(Nc1ccc(C)cc1)c1cc2cc(OC)ccc2[nH]c1=O (configuration not stated),60 µM,> 100 µM,57.6 µM,> 100 µM
CCOP(=O)(Cc1ccc(/N=C/c2cc3cc4c(cc3[nH]c2=O)OCO4)cc1)OCC,47.9 µM,> 100 µM,28.9 µM,> 100 µM
CCOP(=O)(OCC)C(Nc1ccc([N+](=O)[O-])cc1)c1cc2ccccc2[nH]c1=O (configuration not stated),30 µM,> 100 µM,75.2 µM,> 100 µM
CCOP(=O)(OCC)C(Nc1ccc([N+](=O)[O-])cc1)c1cc2cc(OC)ccc2[nH]c1=O (configuration not stated),25.1 µM,44.6 µM,20.8 µM,> 100 µM
O=Cc1cc2cc3c(cc2[nH]c1=O)OCO3,> 200 µM,> 200 µM,> 200 µM,> 100 µM
CCOP(=O)(OCC)C(Nc1ccccc1)c1cc2ccccc2[nH]c1=O (configuration not stated),54.1 µM,> 100 µM,46.3 µM,> 100 µM
CCOP(=O)(Cc1ccc(/N=C/c2cc3cc(OC)ccc3[nH]c2=O)cc1)OCC,53 µM,> 100 µM,17.3 µM,> 100 µM
CCOP(=O)(OCC)C(Nc1ccc(C(F)(F)F)cc1)c1cc2ccccc2[nH]c1=O (configuration not stated),25.8 µM,> 100 µM,39.1 µM,> 100 µM
CCCCNC(c1cc2cc3c(cc2[nH]c1=O)OCO3)P(=O)(OCC)OCC (configuration not stated),37.2 µM,47.9 µM,46.3 µM,> 100 µM
Cc1ccc2[nH]c(=O)c(C=O)cc2c1,> 200 µM,> 200 µM,> 200 µM,> 100 µM
